Assays:
[1] = molecular target: Opioid receptors; mu & kappa (Homo sapiens) (UniProt P41145+P35372); experiment: Selectivity for kappa opioid receptor over mu opioid receptor; assay type: protein assay
[2] = molecular target: Opioid receptors; delta & kappa (Homo sapiens) (UniProt P41145+P41143); experiment: Selectivity for kappa opioid receptor over delta opioid receptor; assay type: protein assay
[3] = molecular target: T1, Kappa-type opioid receptor (Homo sapiens, UniProt P41145); experiment: Binding affinity for human Kappa opioid receptor
Mus musculus [4] = experiment: Effective dose required to induce sedation was determined in mouse when administered orally; assay type: functional; conditions: po
Summary of the method: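 Mice placed on a raised plastic platform (11 × 7.5 × 3 cm). Latency to step fully off the platform was timed before oral dosing (baseline sedation latency) and 30 min after. ED50 reported with range in parentheses.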

Mu-type opioid receptor [5] = molecular target: T2, Mu-type opioid receptor (Homo sapiens, UniProt P35372); experiment: Inhibition percent of compound towards human Mu opioid receptor; parameters: concentration or dose not given beside the values; conditions: concentration not given here
[6] = molecular target: T3, Delta-type opioid receptor (Homo sapiens, UniProt P41143); experiment: Inhibition percent of compound towards human Delta opioid receptor; parameters: concentration or dose not given beside the values; conditions: concentration not given here
[7] = molecular target: T1, Kappa-type opioid receptor; experiment: Binding affinity for human Opioid receptor kappa 1
[8] = molecular target: T3, Delta-type opioid receptor; experiment: Binding affinity for human Delta opioid receptor
Rattus norvegicus [9] = experiment: Effective dose required to inhibit formalin induced flinching in rat as a measure of antinociception activity when administered orally; assay type: functional; conditions: po
Rattus norvegicus [10] = organism: Rattus norvegicus; experiment: Percent inhibition of rotarod performance based on the comparison of baseline and post-treatment rotarod latencies; assay type: functional
Mu-type opioid receptor [11] = molecular target: T2, Mu-type opioid receptor; experiment: Binding affinity for human Mu opioid receptor
Mus musculus [12] = experiment: Effective dose required to inhibit acetic acid induced writhing in mouse when administered orally; assay type: functional; conditions: po
Summary of the method: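 Mice dosed orally with vehicle or test agent; 15 min later given 0.6% acetic acid intraperitoneally. Writhes counted over a 10 min period starting 5 min after the acid injection. ED50 reported with range in parentheses.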

T3 sequence (P41143 whole entry): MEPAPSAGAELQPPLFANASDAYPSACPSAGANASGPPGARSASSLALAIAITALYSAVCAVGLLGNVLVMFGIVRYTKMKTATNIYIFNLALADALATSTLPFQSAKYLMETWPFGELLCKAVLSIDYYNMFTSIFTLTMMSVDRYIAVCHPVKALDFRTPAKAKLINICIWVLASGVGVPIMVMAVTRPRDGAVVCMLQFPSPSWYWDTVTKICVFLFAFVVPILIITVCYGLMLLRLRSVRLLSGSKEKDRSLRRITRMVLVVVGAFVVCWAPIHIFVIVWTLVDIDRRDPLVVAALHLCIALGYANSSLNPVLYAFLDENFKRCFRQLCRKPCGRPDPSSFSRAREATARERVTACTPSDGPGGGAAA
T2 sequence (P35372 whole entry): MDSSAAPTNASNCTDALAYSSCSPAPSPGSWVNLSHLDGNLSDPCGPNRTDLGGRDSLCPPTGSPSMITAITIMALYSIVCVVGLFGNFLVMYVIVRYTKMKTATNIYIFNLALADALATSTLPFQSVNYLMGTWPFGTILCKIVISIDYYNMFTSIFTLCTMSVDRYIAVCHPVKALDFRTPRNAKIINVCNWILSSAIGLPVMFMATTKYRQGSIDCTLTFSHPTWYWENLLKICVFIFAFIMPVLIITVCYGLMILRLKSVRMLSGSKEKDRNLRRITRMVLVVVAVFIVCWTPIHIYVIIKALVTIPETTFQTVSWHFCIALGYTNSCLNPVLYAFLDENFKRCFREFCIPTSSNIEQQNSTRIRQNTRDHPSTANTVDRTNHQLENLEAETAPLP
T1 sequence (P41145 whole entry): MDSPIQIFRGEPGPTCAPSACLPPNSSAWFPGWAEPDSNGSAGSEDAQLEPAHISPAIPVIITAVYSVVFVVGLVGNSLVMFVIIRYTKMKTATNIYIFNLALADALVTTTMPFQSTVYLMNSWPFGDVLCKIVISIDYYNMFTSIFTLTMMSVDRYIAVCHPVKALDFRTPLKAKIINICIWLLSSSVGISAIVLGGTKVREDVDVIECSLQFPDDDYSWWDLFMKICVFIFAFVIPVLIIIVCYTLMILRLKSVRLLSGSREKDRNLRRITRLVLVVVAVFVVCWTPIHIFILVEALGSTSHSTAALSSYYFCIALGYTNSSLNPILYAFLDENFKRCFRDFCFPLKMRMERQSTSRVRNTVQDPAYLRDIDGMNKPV
Sequence of Opioid receptors; delta & kappa (Homo sapiens) (P41143 whole entry, looked up): as the sequence (P41143 whole entry) above
Sequence of Opioid receptors; delta & kappa (Homo sapiens) (P41145 whole entry, looked up): as the sequence (P41145 whole entry) above
Sequence of Opioid receptors; mu & kappa (Homo sapiens) (P35372 whole entry, looked up): as the sequence (P35372 whole entry) above
Sequence of Opioid receptors; mu & kappa (Homo sapiens) (P41145 whole entry, looked up): as the sequence (P41145 whole entry) above

| SMILES | Ki [3] [nM] | inhibition (Mu-type opioid receptor [5]) [%] | inhibition [6] [%] | other results |
| --- | --- | --- | --- | --- |
| O=C1[C@H](c2ccc(Cl)c(Cl)c2)CC=CCN1[C@H](CN1CCCC1)c1ccccc1 | 12 |  |  | Selectivity [1]: 1000; Selectivity [2]: 1000 |
| CN(C(=O)Cc1ccc(Cl)c(Cl)c1)C(CN1CCCC1)c1ccccc1 (stereo not drawn) |  |  |  | ED50 (Mus musculus [4]): 7.5 mg/kg |
| O=C1[C@H](c2ccc(Cl)c(Cl)c2)CC=CCN1[C@H](CN1CC[C@H](O)C1)c1ccccc1 | 0.2 |  |  | Selectivity [1]: 1000; Selectivity [2]: 1000 |
| O=C1C(c2cccc(S(=O)(=O)N3CCCC3)c2)CC=CCN1C(CN1CCCC1)c1ccccc1 (stereo not drawn) | 1900 | < 60 | < 60 |  |
| O=C1[C@@H](c2ccc(Cl)c(Cl)c2)CC=CCN1C(CN1CCCC1)c1ccccc1 (stereo partly drawn) |  | < 60 | < 60 | Ki [7]: 17 nM |
| O=C1C(c2ccc(C(F)(F)F)cc2)CC=CCN1C(CN1CCCC1)c1ccccc1 (stereo not drawn) | 0.72 | < 60 |  | Ki [8]: 1000 nM |
| O=C1C(Oc2ccc(Cl)c(Cl)c2)CC=CCN1C(CN1CCCC1)c1ccccc1 (stereo not drawn) | 2.6 | < 60 | < 60 |  |
| O=C1C(c2ccc(Cl)cc2)CC=CCN1C(CN1CCCC1)c1ccccc1 (stereo not drawn) |  | < 60 | < 60 | Ki [7]: 2 nM |
| COc1ccc(C2CC=CCN(C(CN3CCCC3)c3ccccc3)C2=O)cc1 (stereo not drawn) | 22 | < 60 | < 60 |  |
| O=C1[C@@H](c2ccc(Cl)cc2)CC=CCN1C(CN1CCCC1)c1ccccc1 (stereo partly drawn) | 35 | < 60 | < 60 |  |
| COc1ccc([C@H]2CC=CCN(C(CN3CCCC3)c3ccccc3)C2=O)cc1 (stereo partly drawn) | 800 | < 60 | < 60 |  |
| O=C1C(c2ccc(Cl)c(Cl)c2)CC=CCN1C(CN1CCCC1)c1ccccc1 (stereo not drawn) |  |  |  | ED50 (Rattus norvegicus [9]): 2.7 mg/kg; ED50 (Mus musculus [4]): 48 mg/kg; Ki [7]: 0.34 nM; Inhibition (Rattus norvegicus [10]): 54%; Ki (Mu-type opioid receptor [11]): 1000 nM; Ki [8]: 370 nM; ED50 (Mus musculus [12]): 1.6 mg/kg |
